The text below walks through data of ChEMBL document CHEMBL3393048, “Discovery of potent cytotoxic ortho-aryl chalcones as new scaffold targeting tubulin and mitosis with affinity-based fluorescence” (J Med Chem, 2014).

Assay [1] has as its system SW480. In words: Antiproliferative activity against human SW480 cells after 48 hrs by SRB method. The format is functional, cell-based. The following applies: SW480, 48 h. The method in brief:
(§1)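 SRB assay. Cells in DMEM high glucose with 10% FBS were seeded at 5000/well and grown 24 h; a day-0 plate was fixed at that point. Compounds were added in triplicate for 48 h. IC50 came from nonlinear regression of dose–response curves from at least two independent experiments.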
For orientation: Sulforhodamine B stains cellular protein and so reports cell mass.

Assay [2] can be described thus: Antiproliferative activity against vincristine-resistant human HCT8 cells after 48 hrs by SRB method. The format is functional, cell-based. The following applies: HCT-8, 48 h. The method in brief:
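SRB assay. Cells in DMEM high glucose with 10% FBS were seeded at 5000/well and grown 24 h; a day-0 plate was fixed at that point. Compounds were added in triplicate for 48 h. Cells were fixed with TCA at 4 °C for 1 h, stained with 0.4% SRB, and the dye was solubilized in 10 mM Tris pH 10.4. OD was read at 515 nm with day-0 OD subtracted. IC50 came from nonlinear regression of dose–response curves from at least two independent experiments.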

Assay [3] relates to MCF7. The assay is described as follows: Antiproliferative activity against doxorubicin-resistant human MCF7 cells after 48 hrs by SRB method. The format is functional, cell-based. The following applies: MCF7, 48 h. The method in brief:
as §1

Assay [4] relates to A2780. In words: Drug resistance index, ratio of IC50 for taxol-resistant human A2780 cells to IC50 for human A2780 cells. The format is functional. The method in brief: (§2)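 Drug resistance index = IC50 in the resistant line / IC50 in its parental line. […] Pairs: A549/CDDP vs A549, MCF-7/DOX vs MCF-7, A2780/TAX vs A2780, HCT-8/VCT vs HCT-8.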
Assay [5] has as its system A549. In words: Drug resistance index, ratio of IC50 for cis-platinum-resistant human A549 cells to IC50 for human A549 cells. The format is functional. The essentials: as §2
Assay [6] has as its system A549. The assay is described as follows: Cell cycle arrest in human A549 cells assessed as accumulation at G2/M phase at 62.5 nM after 24 hrs by Hoechst 33342 staining-based ArrayScanVTI analysis. The format is functional. The method in brief:
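A549 cells were seeded at 5000/well, cultured overnight, then treated 24 h over a 7.81–250 concentration series. Cells were fixed in prewarmed paraformaldehyde 10 min, permeabilized with Triton X-100, and nuclei stained with Hoechst 33342. Imaging was by ArrayScan VTI high-content analysis. Phase percentage = cells within a gated fluorescence intensity / total cells counted.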

Assay [7] deals with A549. The assay is described as follows: Induction of apoptosis in human A549 cells assessed as total apoptotic cells at 0.25 uM after 48 hrs by Annexin V-FITC/propidium iodide staining-based flow cytometry. The format is functional. For orientation: In flow cytometry, cells or beads pass a laser one at a time.
For assay [8], the system named is A549. The assay is described as follows: Induction of apoptosis in human A549 cells assessed as total apoptotic cells at 0.5 uM after 48 hrs by Annexin V-FITC/propidium iodide staining-based flow cytometry. The format is functional.
Assay [9] addresses Tubulin. In words: Inhibition of tubulin polymerization (unknown origin) by DAPI staining-based fluorescence microscopy. The format is protein-complex assay, Homo sapiens. The essentials:
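Purified tubulin (99% pure; 20 μM as supplied) mixed with compound in general tubulin buffer (80 mM PIPES pH 6.9, 2.0 mM MgCl₂, 0.5 mM EGTA) with 1 mM GTP, 20% glycerol and DAPI reporter. Polymerization tracked kinetically at 37 °C as fluorescence rise (ex 360, em 450 nm). Duplicate wells per concentration. IC50 from at least two independent experiments.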

Assay [10] deals with A549. The assay is described as follows: Induction of apoptosis in human A549 cells assessed as late apoptotic cells at 0.5 uM after 48 hrs by Annexin V-FITC/propidium iodide staining-based flow cytometry (reference value: 0.10%). The format is functional.
Assay [11] has as its system A549. In words: Induction of apoptosis in human A549 cells assessed as early apoptotic cells at 0.75 uM after 48 hrs by Annexin V-FITC/propidium iodide staining-based flow cytometry (reference value: 0.47%). The format is functional.
For assay [12], the system named is A549. In words: Induction of apoptosis in human A549 cells assessed as late apoptotic cells at 0.75 uM after 48 hrs by Annexin V-FITC/propidium iodide staining-based flow cytometry (reference value: 0.10%). The format is functional.

Activity calls are given as the source filed them. The rule behind the calls is not given here.

The term IC50 denotes the concentration at which inhibition is half-maximal. Regarding `CN(C)c1ccc(/C=C/C(=O)c2ccccc2-c2ccc(F)cc2)cc1`, the half-maximal inhibitory concentration (IC50) stood at 41 nM in assay [1], 96 nM in [2], 45 nM in [3] and 3600 nM in assay [9]. For the same molecule, the “Ratio IC50” value in assay [4] is reported as 0.52; in assay [5], 1.6. Further, the outcome in [6] was Active. The Activity in assay [7] is 69.1%; in assay [8], 75.71%; in [10] it was 41.85%; in assay [11], 36.61%; in assay [12], 45.45%.
